{
  "source": "ChEMBL document CHEMBL1124127",
  "about": "“Central dopaminergic and 5-hydroxytryptaminergic effects of C3-methylated derivatives of 8-hydroxy-2-(di-n-propylamino)tetralin” (J Med Chem, 1988)",
  "key": {"[1]": {"system": "Rattus norvegicus", "experiment": "Effect on in vivo accumulation of DOPA was measured in rat corpus striatum at 2.2 (umol/kg) dose", "assay_type": "functional", "outline": "(§1)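 Rats not pretreated with reserpine received test drug (hydrochloride or hydrobromide salt) sc in the neck region 60 min before death. NSD 1015 decarboxylase inhibitor (100 mg/kg, i.e., 573 μmol/kg, ip) was given 30 min before decapitation. Brain was dissected on ice. Tissue was homogenized in 0.1 M perchloric acid with α-methyl-DOPA internal standard. Analytes were quantified by ion-pair reversed-phase HPLC-electrochemical detection. Values are means ± SEM, n = 3-7 per treated group.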"}, "[2]": {"system": "Rattus norvegicus", "experiment": "Effect on in vivo accumulation of DOPA was measured in rat corpus striatum at 22(Micromol/kg) dose", "assay_type": "functional", "outline": "as §1"}, "[3]": {"system": "Rattus norvegicus", "experiment": "Effect on in vivo accumulation of 5-HTP was measured in rat corpus striatum at 22(umol/kg) dose", "assay_type": "functional", "outline": "as §1"}, "[4]": {"system": "Rattus norvegicus", "experiment": "Effect on in vivo accumulation of DOPA was measured in rat limbic system at 2.2 (umol/kg) dose", "assay_type": "functional", "outline": "as §1"}, "[5]": {"system": "Rattus norvegicus", "experiment": "Effect on in vivo accumulation of […] was measured in rat corpus striatum at 2.2 (umol/kg) dose", "assay_type": "functional", "outline": "as §1"}, "[6]": {"system": "Rattus norvegicus", "experiment": "Effect on in vivo accumulation of dopamine(DA) was measured in rat limbic system at 22(Micromol/kg) dose", "assay_type": "functional", "outline": "(§2)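 Non-reserpinized rats got the test drug sc in the neck (5 mL/kg) 60 min before death, and NSD 1015 (573 µmol/kg ip) 30 min before death. After decapitation, the limbic system was dissected on ice, frozen and homogenized in 0.1 M perchloric acid with α-methyl-DOPA internal standard. DA was measured by ion-pair reversed-phase HPLC with electrochemical detection. Data are mean ± SEM (controls n=17-19, treated 3-7), analysed by ANOVA/Dunnett.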"}, "[7]": {"system": "Rattus norvegicus", "experiment": "Effect on in vivo accumulation of 5-HTP was measured in rat corpus striatum at 2.2 (umol/kg) dose", "assay_type": "functional", "outline": "as §1"}, "[8]": {"system": "Rattus norvegicus", "experiment": "Effect on in vivo accumulation of dopamine(DA) was measured in rat limbic system at 2.2 (umol/kg) dose", "assay_type": "functional", "outline": "as §2"}, "[9]": {"system": "Rattus norvegicus", "experiment": "Effect on in vivo accumulation of DOPA was measured in rat limbic system at 22(Micromol/kg) dose", "assay_type": "functional", "outline": "as §1"}, "[10]": {"system": "Rattus norvegicus", "experiment": "Effect on in vivo accumulation of 5-HTP was measured in rat limbic system at 22(Micromol/kg) dose", "assay_type": "functional", "outline": "as §1"}, "[11]": {"biological_target": "T1, 5-hydroxytryptamine receptor 1A (Rattus norvegicus, UniProt P19327)", "T1 sequence (P19327 whole entry)": "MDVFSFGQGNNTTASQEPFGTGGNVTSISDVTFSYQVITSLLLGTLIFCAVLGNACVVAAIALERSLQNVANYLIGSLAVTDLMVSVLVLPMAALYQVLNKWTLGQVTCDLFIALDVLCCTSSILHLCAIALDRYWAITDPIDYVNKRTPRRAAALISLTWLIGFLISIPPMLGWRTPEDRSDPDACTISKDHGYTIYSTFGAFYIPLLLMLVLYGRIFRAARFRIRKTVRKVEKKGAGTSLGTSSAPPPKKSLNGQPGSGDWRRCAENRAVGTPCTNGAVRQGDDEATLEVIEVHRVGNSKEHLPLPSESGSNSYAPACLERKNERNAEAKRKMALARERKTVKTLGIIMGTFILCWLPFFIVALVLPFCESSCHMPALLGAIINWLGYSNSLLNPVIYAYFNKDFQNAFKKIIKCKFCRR", "experiment": "Inhibitory activity tested in vitro at 5-hydroxytryptamine 1A receptor binding site in rat", "outline": "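Competition binding used rat brain membranes washed in 50 mM Tris-HCl pH 7.4, preincubated 10 min at 37 °C to remove 5-HT, and used at 10 mg wet tissue/mL. Assay: 1 nM [3H]-8-OH-DPAT, 3 mM CaCl2, 100 µM pargyline, 15 min at 37 °C, then filtration on PEI-treated filters. Nonspecific binding was set with 10 µM 5-HT. IC50 came from four-parameter logistic regression, mean ± SEM of N experiments.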"}, "[12]": {"system": "Rattus norvegicus", "experiment": "Effect on in vivo accumulation of […] was measured in rat corpus striatum at 22(Micromol/kg) dose", "assay_type": "functional", "outline": "as §1"}, "[13]": {"system": "Rattus norvegicus", "experiment": "Effect on in vivo accumulation of 5-HTP was measured in rat limbic system at 2.2 (umol/kg) dose", "assay_type": "functional", "outline": "as §1"}, "[14]": {"system": "Rattus norvegicus", "experiment": "Effect on in vivo accumulation of […] was measured in rat corpus striatum at 50(Micromol/kg) dose", "assay_type": "functional", "outline": "as §1"}, "[15]": {"system": "Rattus norvegicus", "experiment": "Effect on in vivo accumulation of DOPA was measured in rat limbic system at 25(Micromol/kg) dose", "assay_type": "functional", "outline": "as §1"}, "[16]": {"system": "Rattus norvegicus", "experiment": "Effect on in vivo accumulation of […] was measured in rat corpus striatum at 2.5 (umol/kg) dose", "assay_type": "functional", "outline": "as §1"}, "[17]": {"system": "Rattus norvegicus", "experiment": "Effect on in vivo accumulation of DOPA was measured in rat corpus striatum at 25(Micromol/kg) dose", "assay_type": "functional", "outline": "as §1"}, "[18]": {"system": "Rattus norvegicus", "experiment": "Effect on in vivo accumulation of […] was measured in rat corpus striatum at 25(Micromol/kg) dose", "assay_type": "functional", "outline": "as §1"}, "[19]": {"system": "Rattus norvegicus", "experiment": "Effect on in vivo accumulation of 5-HTP was measured in rat limbic system at 50(Micromol/kg) dose", "assay_type": "functional", "outline": "as §1"}, "[20]": {"system": "Rattus norvegicus", "experiment": "Effect on in vivo accumulation of dopamine(DA) was measured in rat limbic system at 50(Micromol/kg) dose", "assay_type": "functional", "outline": "as §2"}, "[21]": {"system": "Rattus norvegicus", "experiment": "Effect on in vivo accumulation of DOPA was measured in rat corpus striatum at 2.5 (umol/kg) dose", "assay_type": "functional", "outline": "as §1"}, "[22]": {"system": "Rattus norvegicus", "experiment": "Effect on in vivo accumulation of 5-HTP was measured in rat corpus striatum at 25 (umol/kg) dose", "assay_type": "functional", "outline": "as §1"}, "[23]": {"system": "Rattus norvegicus", "experiment": "Effect on in vivo accumulation of DOPA was measured in rat corpus striatum at 50(Micromol/kg) dose", "assay_type": "functional", "outline": "as §1"}, "[24]": {"system": "Rattus norvegicus", "experiment": "Effect on in vivo accumulation of DOPA was measured in rat limbic system at 50(Micromol/kg) dose", "assay_type": "functional", "outline": "as §1"}, "[25]": {"system": "Rattus norvegicus", "experiment": "Effect on in vivo accumulation of 5-HTP was measured in rat corpus striatum at 50(umol/kg) dose", "assay_type": "functional", "outline": "as §1"}, "[26]": {"system": "Rattus norvegicus", "experiment": "Effect on in vivo accumulation of 5-HTP was measured in rat corpus striatum at 2.5(umol/kg) dose", "assay_type": "functional", "outline": "as §1"}, "[27]": {"system": "Rattus norvegicus", "experiment": "Effect on in vivo accumulation of dopamine(DA) was measured in rat limbic system at 2.5 (umol/kg) dose", "assay_type": "functional", "outline": "as §2"}, "[28]": {"system": "Rattus norvegicus", "experiment": "Effect on in vivo accumulation of 5-HTP was measured in rat limbic system at 25(Micromol/kg) dose", "assay_type": "functional", "outline": "as §1"}, "[29]": {"system": "Rattus norvegicus", "experiment": "Effect on in vivo accumulation of dopamine(DA) was measured in rat limbic system at 25(Micromol/kg) dose", "assay_type": "functional", "outline": "as §2"}, "[30]": {"system": "Rattus norvegicus", "experiment": "Effect on in vivo accumulation of 5-HTP was measured in rat limbic system at 2.5 (umol/kg) dose", "assay_type": "functional", "outline": "as §1"}, "[31]": {"system": "Rattus norvegicus", "experiment": "Effect on in vivo accumulation of DOPA was measured in rat limbic system at 2.5 (umol/kg) dose", "assay_type": "functional", "outline": "as §1"}},
  "data": [
    {"smiles": "CCCN(CCC)[C@H]1Cc2c(O)cccc2C[C@@H]1C", "note": "(stereo in doubt; (+)-11)", "values": [
      {"measurement": "Activity", "setting": "[1]", "result": 1008, "unit": "ng/g"},
      {"measurement": "Activity", "setting": "[2]", "result": 959, "unit": "ng/g"},
      {"measurement": "Activity", "setting": "[3]", "result": "<56.4", "unit": "ng/g"},
      {"measurement": "Activity", "setting": "[4]", "result": 389, "unit": "ng/g"},
      {"measurement": "Activity", "setting": "[5]", "result": 5158, "unit": "ng/g"},
      {"measurement": "Activity", "setting": "[6]", "result": "<839", "unit": "ng/g"},
      {"measurement": "Activity", "setting": "[7]", "result": 87.3, "unit": "ng/g"},
      {"measurement": "Activity", "setting": "[8]", "result": 1067, "unit": "ng/g"},
      {"measurement": "Activity", "setting": "[9]", "result": 400, "unit": "ng/g"},
      {"measurement": "Activity", "setting": "[10]", "result": "<89.5", "unit": "ng/g"},
      {"measurement": "IC50", "setting": "[11]", "result": 60.5, "unit": "nM"},
      {"measurement": "Activity", "setting": "[12]", "result": "<4089", "unit": "ng/g"},
      {"measurement": "Activity", "setting": "[13]", "result": 144, "unit": "ng/g"}
    ]},
    {"smiles": "CCCN(CCC)[C@H]1Cc2c(O)cccc2C[C@H]1C", "note": "(stereo in doubt; (-)-15)", "values": [
      {"measurement": "Activity", "setting": "[14]", "result": 5282, "unit": "ng/g"},
      {"measurement": "Activity", "setting": "[15]", "result": "<521", "unit": "ng/g"},
      {"measurement": "Activity", "setting": "[16]", "result": 4439, "unit": "ng/g"},
      {"measurement": "Activity", "setting": "[17]", "result": 1241, "unit": "ng/g"},
      {"measurement": "Activity", "setting": "[18]", "result": 4751, "unit": "ng/g"},
      {"measurement": "Activity", "setting": "[19]", "result": "<88.3", "unit": "ng/g"},
      {"measurement": "Activity", "setting": "[20]", "result": 1065, "unit": "ng/g"},
      {"measurement": "Activity", "setting": "[21]", "result": 1080, "unit": "ng/g"},
      {"measurement": "Activity", "setting": "[22]", "result": "<65.4", "unit": "ng/g"},
      {"measurement": "Activity", "setting": "[23]", "result": 1001, "unit": "ng/g"},
      {"measurement": "Activity", "setting": "[24]", "result": 396, "unit": "ng/g"},
      {"measurement": "Activity", "setting": "[25]", "result": "<45.8", "unit": "ng/g"},
      {"measurement": "Activity", "setting": "[26]", "result": 96.6, "unit": "ng/g"},
      {"measurement": "Activity", "setting": "[27]", "result": 1133, "unit": "ng/g"},
      {"measurement": "Activity", "setting": "[28]", "result": "<120", "unit": "ng/g"},
      {"measurement": "Activity", "setting": "[29]", "result": 1094, "unit": "ng/g"},
      {"measurement": "IC50", "setting": "[11]", "result": 486, "unit": "nM"},
      {"measurement": "Activity", "setting": "[30]", "result": 163, "unit": "ng/g"},
      {"measurement": "Activity", "setting": "[31]", "result": "<463", "unit": "ng/g"}
    ]}
  ]
}
